TRPC4 act – TRPC4 (mouse) channel activation; Q9QUQ5; hit rate 0.49% among 310,000; B-score at 10 µM; HEK293 TRPC4beta/mu-opioid, Fluo4 calcium fluorescence; hits give high values;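 active means B-score above 5 SD of library B-scores, and initial fluorescence ratio not above library mean plus 5 SD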;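 further: positive B-score marks a calcium rise read as TRPC4 activation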
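System: HEK293 cells stably co-expressing mouse TRPC4beta and mu-opioid receptor; Schedule: Fluo4 dye loading 45 min at room temperature, 110 s recording; Detection: Fluo4 fluorescence, kinetic; Evaluation: B-scored integrated calcium fluorescence ratio; Controls: buffer (low) and maximal DAMGO (high).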
TRPC6 act – activates the mouse TRPC6 cation channel; HEK293-TRPC6 membrane potential dye fluorescence; hits give high values; B-score at 10 µM; hit rate 0.13% among 310,000;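 active means B-score of the integrated fluorescence ratio above library mean plus 3 SD, and starting fluorescence ratio within library mean plus 5 SD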;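 further: higher score means more depolarization so channel activation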
Target sequence (Q61143 whole entry, looked up): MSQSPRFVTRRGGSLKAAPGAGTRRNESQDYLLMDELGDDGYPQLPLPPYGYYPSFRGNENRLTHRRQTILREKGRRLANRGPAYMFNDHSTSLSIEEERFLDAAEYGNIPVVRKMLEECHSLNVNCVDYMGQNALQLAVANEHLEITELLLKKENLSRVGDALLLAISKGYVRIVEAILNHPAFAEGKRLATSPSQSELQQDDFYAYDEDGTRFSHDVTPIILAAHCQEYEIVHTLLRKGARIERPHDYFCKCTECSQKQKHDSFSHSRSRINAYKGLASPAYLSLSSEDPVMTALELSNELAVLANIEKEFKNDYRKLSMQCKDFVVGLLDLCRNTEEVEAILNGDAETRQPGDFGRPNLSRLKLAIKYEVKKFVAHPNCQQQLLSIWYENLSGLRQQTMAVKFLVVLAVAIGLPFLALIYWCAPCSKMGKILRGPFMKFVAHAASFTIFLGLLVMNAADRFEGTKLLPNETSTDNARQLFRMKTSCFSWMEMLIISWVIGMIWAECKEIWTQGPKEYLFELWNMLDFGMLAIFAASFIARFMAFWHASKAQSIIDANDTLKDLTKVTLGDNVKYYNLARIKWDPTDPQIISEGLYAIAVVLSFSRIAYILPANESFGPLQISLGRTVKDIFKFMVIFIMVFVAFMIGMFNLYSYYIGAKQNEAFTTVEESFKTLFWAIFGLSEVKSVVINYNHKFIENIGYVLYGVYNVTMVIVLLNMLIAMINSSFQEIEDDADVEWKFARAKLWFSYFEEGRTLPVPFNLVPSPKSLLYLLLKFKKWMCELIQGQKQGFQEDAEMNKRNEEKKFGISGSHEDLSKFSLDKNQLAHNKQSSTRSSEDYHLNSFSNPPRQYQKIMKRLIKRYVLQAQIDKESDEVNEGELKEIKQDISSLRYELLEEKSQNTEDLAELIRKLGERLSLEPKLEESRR
TRPC4 inh – TRPC4 (mouse) channel inhibition; Q9QUQ5; HEK293 TRPC4beta/mu-opioid, DAMGO-evoked Fluo4 calcium flux; hits give low values; B-score at 10 µM; hit rate 0.39% among 300,000; AID 2247;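 active means B-score over 3 SD under the library average, no early fluorescence shift, positive overall ratio signal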
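Material: HEK293 cells with stable TRPC4beta plus mu-opioid receptor expression / Probe or stimulus: DAMGO in two steps, submaximal then maximal / Compound: single concentration per test compound / Technique: kinetic Fluo4 fluorescence imaging of calcium influx / Read-out: per-well B score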
TRPC4 PAM – allosterically enhances the mouse TRPC4 cation channel. Q9QUQ5. HEK293 TRPC4beta/mu-opioid, DAMGO EC20, Fluo-4 Ca2+ flux; hits give high values. B-score at 10 µM. hit rate 0.42% among 310,000. AID 2227;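 active means B-score of calcium response area above 5 SD of library B-scores, with initial fluorescence ratio within 5 SD of library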;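 further: B-score of integrated fluorescence ratio over time as area under calcium response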
TRPC6 inh – mouse TRPC6 channel inhibition. Q61143. HEK293-TRPC6, membrane potential dye, ACh-evoked depolarization; hits give low values. B-score at 10 µM. hit rate 1.1% among 310,000. AID 2553;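 active means B-score under library mean minus 3 SD, initial fluorescence not abnormally high, positive integrated signal ratio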;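 further: B-score derived from integrated fluorescence ratio over the kinetic read; more negative B-score means stronger inhibition of depolarization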
Kir21 inh – inhibitors of mouse Kir2.1 inward-rectifier potassium channel | HEK293-Kir2.1, FluxOR thallium flux fluorescence; hits give low values | hit rate 0.85% among 310,000 | B-score at 10 µM;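 active means fluorescence ratio B-score at or below minus 3 SD of library scores, with starting-brightness B-score within 2 SD, cut at about -4.2 in these data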;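 further: channel flux triggered by added potassium and thallium sulfate stimulus; B-score of peak minus minimum fluorescence over baseline after thallium stimulus; more negative B-score means stronger Kir2.1 block with less thallium influx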
TRPC4 spec 2 – second check of whether TRPC6 inhibitors also affect mouse TRPC4; shares compounds with TRPC6 inh; HEK293 TRPC4/MOR, membrane potential dye fluorescence; channel activated by saturating DAMGO dose; inhibition, % at 10 µM; hit rate 42% among 920; AID 2776;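 active means compounds whose fluorescence signal differed from control wells by over 3 SD, either direction, in both duplicate plates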
TRPC4 spec – selectivity of TRPC6 inhibitors: effect on mouse TRPC4; shares compounds with TRPC6 inh; HEK293 TRPC4/mu-opioid, membrane potential fluorescence; activity change, negative = inhibition, % at 10 µM; hit rate 61% among 920; AID 2777;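 active means rise or fall in signal beyond 3 SD of buffer-only wells in both replicate plates, either sign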;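 further: integrated kinetic ratio of fluorescence range over baseline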
HEK293 MPD ctr 2-1 – second check of TRPC6 inhibitor effects in parental HEK293 cells; shares compounds with TRPC6 inh; parental HEK293 membrane potential dye fluorescence; maximal acetylcholine challenge after compound addition; signal change vs control, % at 10 µM; hit rate 31% among 920; AID 2779;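 active means membrane potential signal moving either way by over 3 SD of the maximum-effect control, in both duplicate plates, meaning non-specific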
HEK293 MPD ctr-1 – counter-screen for TRPC6 inhibitors: effect in parental HEK293 cells. shares compounds with TRPC6 inh. parental HEK293 membrane potential dye fluorescence. membrane potential signal change, % at 10 µM. hit rate 60% among 920. AID 2780;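 active means membrane potential signal shifting up or down by more than 3 SD of buffer-only wells, on both duplicate plates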
HEK293 MPD ctr-2 – counter-screen for TRPC6 modulators: effect in parental HEK293 cells. hit rate 51% among 2,400. shares compounds with TRPC6 inh. AID 488924. membrane potential dye fluorescence. membrane potential signal change, % at 10 µM;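 active means membrane potential signal moves up or down beyond 5 SD from buffer-only wells, on both duplicate plates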
HEK293 MPD ctr 2-2 – parental HEK293 nonspecific activity of TRPC6 modulators, second screen; inhibition, % at 10 µM; membrane potential dye fluorescence; after compound, maximal acetylcholine stimulation; hit rate 14% among 2,400; AID 488926; shares compounds with TRPC6 inh;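 active means membrane potential signal drops by more than 5 SD from the mean control signal, in both duplicate plates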;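 further: plate controls were acetylcholine ECmax control wells for no effect and buffer only wells for full effect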
TRPC4 ctr mod – selectivity of TRPC6 modulators against mouse TRPC4; hit rate 69% among 2,400; percent change from control (negative = decrease, positive = increase), % at 10 µM; shares compounds with TRPC6 inh; HEK293 TRPC4/mu-opioid, membrane potential fluorescence;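 active means membrane potential signal moved up or down beyond 5 SD of buffer control wells, in both duplicate plates, actives on both sides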;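 further: plate controls were assay buffer wells for no effect and DAMGO maximal-effect wells for full effect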
TRPC4 ctr inh 2 – second check of whether TRPC6 modulators also affect mouse TRPC4; shares compounds with TRPC6 inh; HEK293 TRPC4/mu-opioid, membrane potential dye fluorescence; stimulated with maximal-effect DAMGO; inhibition, % at 10 µM; hit rate 55% among 2,400;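 active means drop in membrane potential signal beyond 5 SD of the control wells in both duplicate plates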;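 further: TRPC4 counter screen for TRPC6 hits run under conditions tuned for TRPC6 not TRPC4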
TRPC6 block conf – mouse TRPC6 inhibitor confirmation. shares compounds with TRPC6 inh. HEK293-TRPC6, membrane potential dye, ACh-evoked depolarization. inhibition, % at 10 µM. hit rate 43% among 3,300. AID 488960;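 active means fluorescence ratio falls more than 5 SD below the full-stimulation control mean, in both duplicate runs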;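 further: integrated fluorescence ratio of peak minus minimum over baseline after agonist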
TRPC6 act confirm – confirmation of mouse TRPC6 activators; shares compounds with TRPC6 inh; activation, % at 10 µM; HEK293-TRPC6 membrane potential dye fluorescence, FDSS; hit rate 11% among 2,800;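 active means ratio signal rise beyond 5 SD above unstimulated control wells' mean, seen in both duplicate runs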;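 further: plate controls were buffer EC0 wells for no effect and acetylcholine ECmax response for full effect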
* hit, by the source's call. An excerpt weighted towards active compounds, which were near 3% of everything screened.

For O=C(Oc1ccc2c(c1)OCC2=O)c1ccccc1 the results were TRPC4 act inactive, TRPC6 act inactive, TRPC4 inh inactive, TRPC4 PAM inactive, TRPC6 inh -5.8*, Kir21 inh -0.76, HEK293 MPD ctr-2 inactive, HEK293 MPD ctr 2-2 inactive, TRPC4 ctr mod inactive, TRPC4 ctr inh 2 inactive and TRPC6 block conf inactive.
Screening COc1ccc(Cl)cc1Nc1nc(N)c2ccccc2n1 returned TRPC4 act inactive, TRPC6 act inactive, TRPC4 inh inactive, TRPC4 PAM inactive, TRPC6 inh -11*, Kir21 inh -0.94, TRPC4 spec 2 46%*, TRPC4 spec -20%*, HEK293 MPD ctr 2-1 inactive, HEK293 MPD ctr-1 -185%*, TRPC6 block conf 81%* and TRPC6 act confirm inactive.
For COc1ccc(Cl)cc1N/C(N)=N/c1nc(C)cc(C)n1 the results were TRPC4 act inactive, TRPC6 act inactive, TRPC4 inh -7*, TRPC4 PAM inactive, TRPC6 inh -5.6*, Kir21 inh 0.18, HEK293 MPD ctr-2 inactive, HEK293 MPD ctr 2-2 inactive, TRPC4 ctr mod -10%*, TRPC4 ctr inh 2 inactive, TRPC6 block conf inactive and TRPC6 act confirm inactive.
Screening CC(NC(=O)COc1ccc(/C=N/NC(=O)CO)cc1)c1ccccc1 (stereo not drawn) returned TRPC4 act inactive, TRPC6 act inactive, TRPC4 inh inactive, TRPC4 PAM inactive, TRPC6 inh inactive and Kir21 inh -0.64.
For CCN(CC)CCn1c2c(c(SCC(=O)NCc3ccccc3)nc1=O)CCC2 the results were TRPC4 act inactive, TRPC6 act inactive, TRPC4 inh inactive, TRPC4 PAM inactive, TRPC6 inh inactive and Kir21 inh 0.81.
CCOC(=O)c1c(C)oc2c1c(CN1CCN(C(=O)OCC)CC1)c(O)c1ccccc12 was read as TRPC4 act inactive, TRPC6 act inactive, TRPC4 inh inactive, TRPC4 PAM inactive, TRPC6 inh inactive and Kir21 inh -0.03.
CCCCN(CC)CCCNC(=O)c1cc2c(=O)n(CC)c3ccccc3c2s1 was read as TRPC4 act inactive, TRPC6 act inactive, TRPC4 inh inactive, TRPC4 PAM inactive, TRPC6 inh inactive and Kir21 inh -1.4.
`CCOc1ccccc1OCCN1CCC(Cc2ccccc2)CC1` gave TRPC4 act inactive, TRPC6 act inactive, TRPC4 inh inactive, TRPC4 PAM inactive, TRPC6 inh inactive and Kir21 inh -2.9.
For C(#Cc1ccccc1)C[N+]1(CC#Cc2ccccc2)CCCCC1 the results were TRPC4 act inactive, TRPC6 act inactive, TRPC4 inh inactive, TRPC4 PAM inactive, TRPC6 inh -9.1*, Kir21 inh -0.76, TRPC4 spec 2 inactive, TRPC4 spec -0.2%*, HEK293 MPD ctr 2-1 inactive, HEK293 MPD ctr-1 0.7%*, TRPC6 block conf 66%* and TRPC6 act confirm inactive.
Screening CCOc1ccc(NC(=O)N[C@@H](Cc2ccccc2)C(=O)O)cc1 returned TRPC4 act inactive, TRPC6 act inactive, TRPC4 inh inactive, TRPC4 PAM inactive, TRPC6 inh inactive and Kir21 inh -0.06.
Screening Cc1ccc2nc(Cl)c(/C=N/Nc3nc(C)cc(C)n3)c(=O)n2c1 returned TRPC4 act inactive, TRPC6 act inactive, TRPC4 inh inactive, TRPC4 PAM inactive, TRPC6 inh -8*, Kir21 inh 0.71, HEK293 MPD ctr-2 inactive, HEK293 MPD ctr 2-2 inactive, TRPC4 ctr mod -24%*, TRPC4 ctr inh 2 inactive, TRPC6 block conf inactive and TRPC6 act confirm inactive.
NC(=O)CC(NC(=O)Cc1ccc(Cl)cc1)c1ccc(NC2CC3CCC2C3)c([N+](=O)[O-])c1 (stereo not drawn) was read as TRPC4 act inactive, TRPC6 act inactive, TRPC4 inh inactive, TRPC4 PAM inactive, TRPC6 inh inactive and Kir21 inh 1.5.
For Fc1ccc(NC(=S)Nc2ccccc2OC(F)F)cc1Cl the results were TRPC4 act inactive, TRPC6 act inactive, TRPC4 inh inactive, TRPC4 PAM inactive, TRPC6 inh -6.5*, Kir21 inh -1.7, HEK293 MPD ctr-2 inactive, HEK293 MPD ctr 2-2 inactive, TRPC4 ctr mod inactive, TRPC4 ctr inh 2 35%*, TRPC6 block conf inactive and TRPC6 act confirm inactive.
For COc1ccc(Cn2c(N)c(C#N)c3nc4ccccc4nc32)cc1OC the results were TRPC4 act inactive, TRPC6 act inactive, TRPC4 inh inactive, TRPC4 PAM inactive, TRPC6 inh inactive and Kir21 inh 0.06.
